# Sampled rows, rich in hits. Any-hit rate of the full collection: about 1.3%.
# G6PDH counter – L. mesenteroides G6PDH inhibition counter-screen; actives 0.12% (n = 200,000); Purified L. mesenteroides G6PDH, diaphorase/resazurin coupled fluorescence, 45 min; inhibition, % at 5 µM; in the data active means inhibition above about 50%
# Diaphorase act – counter-screen for diaphorase-based assays: diaphorase activators and chemical reducers. Diaphorase/resazurin coupled assay, resorufin fluorescence, 16 min; active compounds read high; 1 = vehicle wells, 0 = NADH-free wells. activation factor at 20 µM. actives 0.005% (n = 190,000). AID 1229;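 active means diaphorase activity raised at least twofold by the compound at 20 µM; inactive means activation factor below 2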
#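 Material: bacterial diaphorase enzyme (C. kluyveri); amount: enzyme 0.07 U/mL final; reagent: NADH substrate 0.114 mM plus resazurin dye 0.1 mM, final; doses: single compound dose of 20 µM, 1% DMSO final; timing: 16 min enzyme reaction, ambient temperature; measured by: fluorescence of resorufin, 544 nm excitation, 590 nm emission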
# HKDC1 inh – HKDC1 (human) hexokinase inhibition | inhibition, % at 20 µM | actives 0.16% (n = 340,000) | recombinant HKDC1, G6PDH/diaphorase resazurin coupled fluorescence;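 active means inhibition above about 35% when tested at 20 µM, limit read from the data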;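 further: plate controls were DMSO wells with enzyme for no effect and DMSO wells lacking enzyme for full effect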
#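 Incubation: 90 min at room temperature in dark / Material: recombinant HKDC1 (HK5) hexokinase enzyme, produced in-house / Quantity: enzyme 5 µg/mL final / Compound: one dose of 20 µM, 1% DMSO / Reagent: glucose and ATP substrates / Buffer or medium: Tris pH 8.0 buffer with MgCl2, Tween-20, BSA, BME / Technique: resorufin fluorescence at 613 nm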
# PfG6PD inh – PfG6PD (Plasmodium falciparum) enzyme inhibition. actives 0.78% (n = 350,000). PfGluPho enzyme, NADPH resazurin-diaphorase fluorescence. inhibition, % at 20 µM;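 active means inhibition reaching at least a set limit at 20 µM in the primary screen, cut at about 59% in these data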;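 further: 0% = DMSO wells with substrate and 100% = DMSO wells lacking glucose-6-phosphate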
# Tb hexokinase – blocks Trypanosoma brucei hexokinase 1 activity; recombinant TbHK1, G6PDH-coupled NADH A340; inhibition, % at 10 µM; actives 0.11% (n = 220,000); AID 1430;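 active means inhibition of 50% or more in the single-dose primary screen; inactive means inhibition below 50%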
# Diaphorase inh – counter-screen for diaphorase-based assays: diaphorase inhibitors and chemical oxidizers | diaphorase resazurin-to-resorufin fluorescence, NADH, 16 min; bacterial (C. kluyveri) enzyme, not human | inhibition, % at 20 µM | actives 0.69% (n = 190,000);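 active means primary screen inhibition at 20 µM above a set limit, cut at about 50% in these data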;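 further: plate controls were DMSO with full reaction for no effect and wells lacking NADH for full effect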
#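 Test system: bacterial diaphorase enzyme (C. kluyveri); Quantity: 0.14 U/mL diaphorase, enzyme working solution; Times: reaction incubation of 16 min at room temperature; Measured by: fluorescence of resorufin formed from resazurin, Ex 544/Em 590 nm; Benchmarks: positive control minus NADH, DMSO neutral control.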
# Active calls of the source: *; . = not tested or not shown.
SMILES,G6PDH counter,Diaphorase act,HKDC1 inh,PfG6PD inh,Tb hexokinase,Diaphorase inh
CCn1c(O)c(N=NC2=NC(=O)CS2)c2ccccc21,2,0.3,-9,-26,-38,65*
COc1cc(CN2CCN(c3ccccc3F)CC2)cc(OC)c1O,54*,0.6,0,-9,1,40
Cc1ccc2c(c1)N(CC(=O)NC1CCCCCC1)C(=O)c1cccnc1O2,.,.,-1,7,.,.
COc1cccc(-n2c(SCc3cc(=O)oc4cc(O)c(O)cc34)nc3ccccc3c2=O)c1,-2,0.4,17,-34,29,59*
COc1cc2c(C#N)c(N3CCCCC3)nc(N)c2c(N)n1,51*,0.4,16,13,-9,64*
Cc1cccc2cc(C(c3nnnn3CC3CCCO3)N3CCCc4ccccc43)c(=O)[nH]c12 (stereo not given),5,0.4,1,-2,-8,60*
CCC(C)[C@H]1CN=C(N)N1CCc1cccc(F)c1 (stereo not given in full),.,.,1,7,.,.
CC(C)CNC1=CC(=O)CC(c2ccco2)C1 (stereo not given),16,0.4,3,1,6,61*
CCOC(=O)c1ccc(N=C2SC(C(=O)NCCc3ccccc3)CC(=O)N2C)cc1 (stereo not given),-8,0.5,-6,3,-2,54*
COC(=O)c1c(C)[nH]c(C(=O)CC#N)c1C,-4,0.9,-8,13,-1,10
CC(=O)OCC(=O)Nc1ccccc1OC(F)F,1,1,-7,6,-2,3
c1cnc2c(c1)ccc1cccnc12,53*,1.1,-9,-18,13,-6
Cn1c2ccccc2c(=O)c2ccc(C#Cc3ccc(N)cc3)cc21,.,.,2,5,.,.
CCOC(=O)CSc1nc2c(sc(=S)n2-c2ccccc2)c(=O)n1-c1ccc(OC)cc1OC,.,.,-3,65*,.,.
Oc1c(C(c2cccs2)N2CCN(c3ccccc3)CC2)ccc2cccnc12 (stereo not given),10,0.6,.,.,-6,38
COc1ccc(NC(=O)CSc2nc3c(c(-c4cccs4)c2C#N)CN(C)CC3)cc1OC,14,0.4,-1,43,-5,57*
O=C(Nc1ccccc1)C1=C[C@@H](c2ccc(Br)cc2)C[C@@H](OCCCCO)O1,6,0.4,-1,10,-7,63*
CC(C)S(=O)(=O)C1=NSC2=NC(=O)/C(=C\c3ccc(-c4cccc(C(=O)O)c4)o3)C(=N)N21,13,0.3,18,-22,-8,74*
COc1ccc(-c2cn(Cc3ccc(C(=O)c4ccccc4)cc3)nn2)cc1,.,.,1,4,.,.
Cc1cccc(/C=C2/Sc3ccc(C(=O)NCCN4CCCC4)cc3NC2=O)c1,.,.,3,57,.,.
COc1ccc(NS(=O)(=O)c2cccc(NC(=O)c3cnccn3)c2)cc1Br,1,1,5,6,-2,4
Cc1sc(NC(=S)Nc2ccc(F)cc2)c(C(N)=O)c1C,12,0.4,-6,20,-12,58*
CCn1cc(S(=O)(=O)NCCc2ccccc2OC)cn1,.,.,4,-14,.,.
CN(CCN1CCOCC1)Cc1nc(-c2ccc(Cl)cc2)no1,.,.,-5,-11,-7,.
CCOC(=O)NC1(Nc2ccc(Cl)cn2)Oc2ccccc2O1,26,0.5,.,.,-5,54*
SMILES,G6PDH counter,Diaphorase act,HKDC1 inh,PfG6PD inh,Tb hexokinase,Diaphorase inh
CCC(C)C(NS(=O)(=O)c1ccc(C)cc1)C(=O)Oc1ccc2c3c(c(=O)oc2c1)CCC3 (stereo not given),9,0.8,-2,14,14,18
CCOc1cc(/C=C\c2nc(O)c([N+](=O)[O-])c(=O)[nH]2)ccc1OC(C)C,.,.,5,2,.,.
Cc1ccc2cc(C(c3nnnn3CC3CCCO3)N3CCc4ccccc4C3)c(=O)[nH]c2c1 (stereo not given),-2,0.5,14,10,-19,54*
NC(=O)Cn1nc2sc3ccccc3n2c(=O)c1=O,.,.,.,.,-5,.
Cc1nc2c(C(=O)NCCc3ccccc3Cl)c[nH]n2c(=O)c1Cl,0,0.4,16,-9,5,65*
CCN(CC)CCNC(=O)CN1C(=O)CSc2ccc(S(=O)(=O)N3CCOCC3)cc21,.,.,.,2,.,.
O=C(CSCc1ccccc1)NNC(=S)Nc1cccc(Cl)c1Cl,-13,0.9,-15,-4,19,6

# Source: PubChem BioAssay (several laboratories)
